Publication PMC6044914 (ACS Omega, 2017)
Converted amounts (≈) assume the structure as drawn. Where two headings read alike, the source gives them in different places.

What was measured:
[1] = system: M. tuberculosis H37Rv (London Pride); assay: microbe, parasite or virus in culture; assay type: cell-based, Mycobacterium tuberculosis; settings: for MIC: Mycobacterium tuberculosis, H37RV; for activity against M. tuberculosis (in words): SAR discussion
[2] = Pharmacokinetic profiling in the rat; assay type: in vivo; settings: plasma; for bioavailability: oral; for AUC: po
[3] = system: E. coli DH5α; assay: Spectrum, MIC99 by serial dilution agar method; assay type: cell-based; settings: Escherichia coli, read-out: MIC (μM) E. coli
Procedure, shortened: (§1)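 Serial-dilution agar MIC99 with test compound in the agar. Organisms were grown on different media: B. subtilis Marburg on nutrient agar, E. coli DH5α and S. aureus RN4220 on LB agar, M. smegmatis mc2155 on Middlebrook 7H10 + 10% v/v OADC, P. aeruginosa BAA 47 PA0 on tryptic soy agar, S. cerevisiae Y187 on YPD agar. Late-log culture was plated and incubated at 37 °C until large colonies formed on no-compound plates. MIC99 is the lowest concentration giving <1% growth.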

[4] = system: P. aeruginosa BAA 47 PA0; assay: Spectrum, MIC99 by serial dilution agar method; assay type: cell-based; settings: Pseudomonas aeruginosa, BAA47, read-out: MIC (μM) P. aeruginosa
Procedure, shortened: as §1

[5] = system: B. subtilis Marburg; assay: Spectrum, MIC99 by serial dilution agar method; assay type: cell-based; settings: Bacillus subtilis, read-out: MIC (μM) B. subtilis
Procedure, shortened: as §1

[6] = system: S. aureus RN4220; assay: Spectrum, MIC99 by serial dilution agar method; assay type: cell-based, Staphylococcus aureus; settings: for MIC: Staphylococcus aureus, RN4220, read-out: MIC (μM) St. aureus
Procedure, shortened: as §1

[7] = system: S. cerevisiae Y187; assay: Spectrum, MIC99 by serial dilution agar method; assay type: cell-based, Saccharomyces cerevisiae; settings: for MIC: Saccharomyces cerevisiae, Y187, read-out: MIC (μM) Sa. cerevisiae
Procedure, shortened: as §1

[8] = system: replicating M. tuberculosis; assay: Kill kinetics in replicating conditions; assay type: cell-based, Mycobacterium tuberculosis; settings: for bactericidal activity against replicating M. tuberculosis (in words): aerobic conditions; for concentration at which bactericidal, replicating M. tuberculosis: bactericidal = at least 3 logs kill in 21 days
[9] = system: Vero cells; settings: African green monkey
[10] = system: nonreplicating M. tuberculosis (nutrient starvation); settings: previous work; cited from earlier work
[11] = rats; rapidly metabolized; cited from earlier work
[12] = system: M. smegmatis mc^2155; assay: Spectrum, MIC99 by serial dilution agar method; assay type: cell-based, Mycobacterium smegmatis
Procedure, shortened: as §1

[13] = system: nonreplicating M. tuberculosis (nutrient starvation); assay: Kill kinetics under starvation; assay type: cell-based, Mycobacterium tuberculosis; settings: for concentration at which bactericidal, nonreplicating M. tuberculosis: concentrations as low as

## O=C(Nc1ncc([N+](=O)[O-])s1)C1CCCCC1 [compound 28, N-(5-Nitrothiazol-2-yl)cyclohexanecarboxamide]
[1]
  MIC: > 20 µM
  activity against M. tuberculosis (in words): loss of activity
[2]
  Vd: 0.68 ± 0.12 L/kg
  clearance: 69.8 ± 4.3 mL/min/kg
  bioavailability: 17.5 ± 4.2%
  AUC: 418 ± 96 ng·h/mL

## CCC(C)(C)C(=O)Oc1ccccc1C(=O)Nc1ncc([N+](=O)[O-])s1 [compound 8, 2-((5-Nitrothiazol-2-yl)carbamoyl)phenyl 2,2-Dimethylbutanoate]
[1]
  improvement in activity relative to 1: 10 fold
  activity against M. tuberculosis (in words): showed activity
[1]; 120 h
  MIC: 1.4 ± 0.07 µM (≈ 0.509 µg/mL)
[3]
  MIC: > 25 µM
[4]
  MIC: > 100 µM
[5]
  MIC: 1 µM (≈ 0.363 µg/mL)
[6]
  MIC: > 50 µM
[7]
  MIC: > 100 µM
[8]
  bactericidal activity against replicating M. tuberculosis (in words): rapidly bactericidal
[8]; in 7 days at 10× MIC
  kill of replicating M. tuberculosis: > 4 log
[9]
  TC50: 6.2 µM

## O=C(Nc1ncc([N+](=O)[O-])s1)c1ccccc1O [compound 2, 2-Hydroxy-N-(5-nitrothiazol-2-yl)benzamide, reference compound]
[1]; 120 h
  MIC: 20 µM (≈ 5.3 µg/mL)
[2]
  Vd: 0.698 ± 0.327 L/kg
  clearance: 57.5 ± 3.3 mL/min/kg
  bioavailability: 5.8 ± 0.1%
  AUC: 167 ± 10 ng·h/mL
[9]
  TC50: >20 µM

## CC(=O)Oc1ccccc1C(=O)Nc1ncc([N+](=O)[O-])s1 [compound 1, 2-(5-Nitrothiazol-2-ylcarbamoyl)phenyl Acetate, reference compound]
[1]; 120 h
  MIC: 14 µM
[1]; read-out: minimum inhibitory concentration (MIC)
  MIC: 14 µM
[9]
  TC50: >20 µM
[10]
  activity against nonreplicating or persistent M. tuberculosis (in words): good activity
[11]
  detection in plasma or urine: not detectable

## Cc1cccc(C(=O)Nc2ncc([N+](=O)[O-])s2)c1O [compound 13, 2-Hydroxy-3-methyl-N-(5-nitrothiazol-2-yl)benzamide]
[2]
  Vd: 0.16 ± 0.012 L/kg
  clearance: 8.96 ± 0.51 mL/min/kg
  bioavailability: 72.5 ± 18.4%

## O=C(Nc1ncc([N+](=O)[O-])s1)c1ccccn1 [compound 19, N-(5-Nitrothiazol-2-yl)picolinamide]
[1]; 120 h
  MIC: 2.4 ± 0.0071 µM (≈ 0.601 µg/mL)
[1]
  activity against M. tuberculosis (in words): improved activity
[3]
  MIC: > 100 µM
[12]
  susceptibility of M. smegmatis (in words): sensitive
[4]
  MIC: > 100 µM
[5]
  MIC: 3.1 µM (≈ 0.776 µg/mL)
[6]
  MIC: > 100 µM
[7]
  susceptibility of S. cerevisiae (in words): sensitive
  MIC: 12.5 µM (≈ 3.13 µg/mL)
[8]
  bactericidal activity against replicating M. tuberculosis (in words): bactericidal
  concentration at which bactericidal, replicating M. tuberculosis: ≥ 5 times the MIC
[13]
  bactericidal activity under nonreplicating conditions (in words): bactericidal activity
  concentration at which bactericidal, nonreplicating M. tuberculosis: ≤ 1.25 × MIC
[9]
  TC50: 20 µM

## O=C(Nc1ncc([N+](=O)[O-])s1)c1ccc(N2CCOCC2)cn1 [compound 25, 5-Morpholino-N-(5-nitrothiazol-2-yl)picolinamide]
[1]; 120 h
  MIC: > 20 µM
[1]
  activity against M. tuberculosis (in words): inactive
[9]
  TC50: 11 µM

## O=C(Nc1ncc([N+](=O)[O-])s1)c1ccccc1 [compound 4, N-(5-nitrothiazol-2-yl)benzamide]
[2]
  Vd: 0.18 ± 0.006 L/kg
  clearance: 6.1 ± 0.5 mL/min/kg
  bioavailability: 63.5 ± 6.9%

## O=C(Nc1ccccc1)Nc1ncc([N+](=O)[O-])s1 [compound 37, 1-(5-Nitrothiazol-2-yl)-3-phenylurea]
[1]
  MIC: 17 ± 4.2 µM (≈ 4.49 µg/mL)
  activity against M. tuberculosis (in words): comparable activity to the parent compound 1
[3]
  MIC: > 100 µM
[4]
  MIC: > 100 µM
[5]
  MIC: 50 µM (≈ 13.2 µg/mL)
[6]
  susceptibility of S. aureus (in words): sensitive
  MIC: 50 µM (≈ 13.2 µg/mL)
[7]
  MIC: > 100 µM
[8]
  bactericidal activity against replicating M. tuberculosis (in words): bactericidal activity
  concentration at which bactericidal, replicating M. tuberculosis: equivalent to the MIC
[8]; in 21 days, at concentrations equivalent to the MIC
  kill of replicating M. tuberculosis: at least 3 logs
[13]
  bactericidal activity under nonreplicating conditions (in words): bactericidal activity
  concentration at which bactericidal, nonreplicating M. tuberculosis: ≤ 1.25 × MIC
